Laboratory results as given in ChEMBL document CHEMBL5705905, “Pharmacological targeting of kinases MST1 and MST2 augments tissue repair and regeneration” (Sci Transl Med, 2016).
The source made the active and inactive calls. No cut-off for these calls is given here.

What was measured:
[1] = target: T1, Serine/threonine-protein kinase 3 (Homo sapiens, UniProt Q13188); test: Inhibition of Flag-tagged full-length MST2 (unknown origin) transfected in HEK293T cells assessed as MOB1a phosphorylation level incubated for 3 hrs by immunoblot analysis
T1 sequence (Q13188 whole entry): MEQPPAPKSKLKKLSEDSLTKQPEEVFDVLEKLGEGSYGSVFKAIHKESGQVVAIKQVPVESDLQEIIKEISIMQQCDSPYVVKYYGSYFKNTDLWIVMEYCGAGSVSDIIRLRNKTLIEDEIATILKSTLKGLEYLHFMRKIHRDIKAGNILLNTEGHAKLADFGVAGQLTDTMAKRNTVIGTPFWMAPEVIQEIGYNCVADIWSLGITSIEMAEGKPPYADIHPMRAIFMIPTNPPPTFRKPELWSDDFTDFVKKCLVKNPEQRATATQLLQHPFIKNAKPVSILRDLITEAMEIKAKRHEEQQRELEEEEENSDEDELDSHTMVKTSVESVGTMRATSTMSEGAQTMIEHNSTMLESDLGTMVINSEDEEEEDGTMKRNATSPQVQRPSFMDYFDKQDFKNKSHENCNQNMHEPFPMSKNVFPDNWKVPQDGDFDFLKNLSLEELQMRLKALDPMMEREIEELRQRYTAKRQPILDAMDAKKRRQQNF

[2] = target: T2, Serine/threonine-protein kinase 4 (Homo sapiens, UniProt Q13043); test: Inhibition of recombinant His-tagged full-length MST1 (unknown origin) expressing in Escherichia coli assessed as MOB1a phosphorylation level incubated for 30 min in the presence of 300 uM ATP by immunoblot analysis
T2 sequence (Q13043 whole entry): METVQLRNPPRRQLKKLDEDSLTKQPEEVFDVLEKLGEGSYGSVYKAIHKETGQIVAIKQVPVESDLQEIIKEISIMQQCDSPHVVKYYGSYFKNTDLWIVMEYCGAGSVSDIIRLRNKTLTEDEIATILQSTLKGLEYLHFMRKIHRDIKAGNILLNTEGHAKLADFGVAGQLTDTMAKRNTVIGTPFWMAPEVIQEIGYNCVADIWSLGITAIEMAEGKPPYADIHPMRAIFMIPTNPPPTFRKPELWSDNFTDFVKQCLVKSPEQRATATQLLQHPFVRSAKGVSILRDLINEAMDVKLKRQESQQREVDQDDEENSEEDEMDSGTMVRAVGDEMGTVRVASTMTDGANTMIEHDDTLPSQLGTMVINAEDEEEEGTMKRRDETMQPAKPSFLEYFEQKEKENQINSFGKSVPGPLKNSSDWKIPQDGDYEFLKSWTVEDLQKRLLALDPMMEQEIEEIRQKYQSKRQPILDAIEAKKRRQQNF

[3] = target: Casein kinase I isoform gamma-1 (Homo sapiens) (UniProt Q9HCP0); test: Inhibition of CSNK1G1 (unknown origin) assessed as remaining activity at 1 uM by Kinome scan method relative to control
How it was run: (§1)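 Active-site-dependent competition-binding profiling (KINOMEscan) at 1 μM against a 468-kinase panel; compound supplied from a 10 mM DMSO stock. Read-out is ctrl% = (test signal − positive control signal)/(negative control signal − positive control signal) × 100. DMSO is the negative control (100%) and a control compound the positive control (0%). Lower ctrl% means tighter binding.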

[4] = target: Casein kinase I isoform gamma-2 (Homo sapiens) (UniProt P78368); test: Inhibition of CSNK1G2 (unknown origin) assessed as remaining activity at 1 uM by Kinome scan method relative to control; how it was run: as §1
[5] = tested on: Epidermal growth factor receptor (Homo sapiens), P00533 [UNDEFINED MUTATION]; test: Inhibition of EGFR E746-A750del mutant (unknown origin) assessed as remaining activity at 1 uM by Kinome scan method relative to control
Chain of Epidermal growth factor receptor (Homo sapiens), P00533 [UNDEFINED MUTATION] (P00533 whole entry, looked up, stated change not applied): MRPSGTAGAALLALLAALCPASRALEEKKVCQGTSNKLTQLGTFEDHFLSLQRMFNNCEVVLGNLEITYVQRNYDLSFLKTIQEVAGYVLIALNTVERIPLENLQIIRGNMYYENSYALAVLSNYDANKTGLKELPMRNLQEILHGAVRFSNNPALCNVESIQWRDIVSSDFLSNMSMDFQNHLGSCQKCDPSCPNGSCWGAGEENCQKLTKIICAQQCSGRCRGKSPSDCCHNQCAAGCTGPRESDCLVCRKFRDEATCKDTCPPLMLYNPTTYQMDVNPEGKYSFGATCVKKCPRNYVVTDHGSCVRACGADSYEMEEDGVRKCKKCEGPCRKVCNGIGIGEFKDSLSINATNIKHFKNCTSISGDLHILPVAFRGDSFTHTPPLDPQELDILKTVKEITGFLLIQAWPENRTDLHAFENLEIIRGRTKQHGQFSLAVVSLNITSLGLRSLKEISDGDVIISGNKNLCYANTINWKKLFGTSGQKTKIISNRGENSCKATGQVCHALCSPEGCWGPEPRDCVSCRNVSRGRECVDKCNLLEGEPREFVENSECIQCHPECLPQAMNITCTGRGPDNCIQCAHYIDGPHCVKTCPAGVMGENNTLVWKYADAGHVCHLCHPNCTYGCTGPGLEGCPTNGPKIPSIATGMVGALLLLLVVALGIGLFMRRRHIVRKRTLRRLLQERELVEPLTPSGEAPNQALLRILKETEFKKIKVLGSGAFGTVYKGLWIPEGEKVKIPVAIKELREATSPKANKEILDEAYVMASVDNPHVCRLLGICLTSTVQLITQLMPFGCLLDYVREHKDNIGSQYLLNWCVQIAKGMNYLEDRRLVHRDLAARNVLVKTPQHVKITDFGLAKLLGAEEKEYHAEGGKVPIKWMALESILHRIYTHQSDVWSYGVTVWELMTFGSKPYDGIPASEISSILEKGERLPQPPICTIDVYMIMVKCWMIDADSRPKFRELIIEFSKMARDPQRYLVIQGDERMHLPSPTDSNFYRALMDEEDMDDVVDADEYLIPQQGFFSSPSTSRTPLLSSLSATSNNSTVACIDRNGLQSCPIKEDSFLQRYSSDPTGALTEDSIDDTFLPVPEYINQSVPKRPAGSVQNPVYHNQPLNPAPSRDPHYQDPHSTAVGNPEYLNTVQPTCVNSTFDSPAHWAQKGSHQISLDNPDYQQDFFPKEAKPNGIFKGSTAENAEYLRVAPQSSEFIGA

[6] = tested on: Epidermal growth factor receptor (Homo sapiens), P00533 [UNDEFINED MUTATION]; test: Inhibition of EGFR L747-E749del/A750P mutant (unknown origin) assessed as remaining activity at 1 uM by Kinome scan method relative to control
[7] = tested on: Receptor-type tyrosine-protein kinase FLT3 (Homo sapiens), P36888 [R834Q]; test: Inhibition of FLT3 R834Q mutant (unknown origin) assessed as remaining activity at 1 uM by Kinome scan method relative to control
[8] = target: Tyrosine-protein kinase FRK (Homo sapiens) (UniProt P42685); test: Inhibition of FRK (unknown origin) assessed as remaining activity at 1 uM by Kinome scan method relative to control
Chain of Tyrosine-protein kinase FRK (Homo sapiens) (P42685 whole entry): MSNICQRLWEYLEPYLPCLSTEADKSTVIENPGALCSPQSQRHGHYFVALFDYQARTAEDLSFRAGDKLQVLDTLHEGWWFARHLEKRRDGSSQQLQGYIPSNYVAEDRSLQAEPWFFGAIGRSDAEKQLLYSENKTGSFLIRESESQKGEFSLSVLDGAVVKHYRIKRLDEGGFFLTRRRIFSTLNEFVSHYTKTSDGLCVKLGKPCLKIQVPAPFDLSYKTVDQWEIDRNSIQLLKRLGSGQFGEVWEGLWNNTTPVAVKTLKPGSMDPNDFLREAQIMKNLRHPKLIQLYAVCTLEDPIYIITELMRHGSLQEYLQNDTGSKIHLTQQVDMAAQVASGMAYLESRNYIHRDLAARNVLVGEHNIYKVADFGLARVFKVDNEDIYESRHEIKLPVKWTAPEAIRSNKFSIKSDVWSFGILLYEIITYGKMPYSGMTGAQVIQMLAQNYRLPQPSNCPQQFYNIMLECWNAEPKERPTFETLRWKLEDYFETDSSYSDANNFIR

[9] = target: Homeodomain-interacting protein kinase 3 (Homo sapiens) (UniProt Q9H422); test: Inhibition of HIPK3 (unknown origin) assessed as remaining activity at 1 uM by Kinome scan method relative to control
[10] = target: Interleukin-1 receptor-associated kinase 1 (Homo sapiens) (UniProt P51617); test: Inhibition of IRAK1 (unknown origin) assessed as remaining activity at 1 uM by Kinome scan method relative to control
Chain of Interleukin-1 receptor-associated kinase 1 (Homo sapiens) (P51617 whole entry, looked up): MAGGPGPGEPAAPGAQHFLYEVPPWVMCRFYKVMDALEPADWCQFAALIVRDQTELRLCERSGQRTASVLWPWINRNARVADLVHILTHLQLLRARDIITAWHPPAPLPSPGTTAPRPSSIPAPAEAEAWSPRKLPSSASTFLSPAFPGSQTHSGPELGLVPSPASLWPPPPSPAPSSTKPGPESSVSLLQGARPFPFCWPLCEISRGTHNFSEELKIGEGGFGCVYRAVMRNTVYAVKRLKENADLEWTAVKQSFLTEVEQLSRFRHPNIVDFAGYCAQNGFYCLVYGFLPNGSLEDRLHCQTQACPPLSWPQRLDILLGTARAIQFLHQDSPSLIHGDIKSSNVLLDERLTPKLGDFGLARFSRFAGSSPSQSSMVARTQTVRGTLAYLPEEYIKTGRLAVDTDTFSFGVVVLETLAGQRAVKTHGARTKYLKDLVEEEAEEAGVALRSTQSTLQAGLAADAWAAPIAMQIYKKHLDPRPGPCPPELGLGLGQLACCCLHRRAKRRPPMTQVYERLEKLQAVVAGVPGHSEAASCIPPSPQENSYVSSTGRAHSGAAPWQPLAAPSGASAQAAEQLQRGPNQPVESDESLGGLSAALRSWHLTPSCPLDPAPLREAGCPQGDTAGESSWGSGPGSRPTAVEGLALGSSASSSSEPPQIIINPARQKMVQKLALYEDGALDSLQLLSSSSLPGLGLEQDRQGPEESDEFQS

[11] = target: Phosphatidylinositol 4-phosphate 5-kinase type-1 alpha (Homo sapiens) (UniProt Q99755); test: Inhibition of PIP5K1A (unknown origin) assessed as remaining activity at 1 uM by Kinome scan method relative to control
Chain of Phosphatidylinositol 4-phosphate 5-kinase type-1 alpha (Homo sapiens) (Q99755 whole entry): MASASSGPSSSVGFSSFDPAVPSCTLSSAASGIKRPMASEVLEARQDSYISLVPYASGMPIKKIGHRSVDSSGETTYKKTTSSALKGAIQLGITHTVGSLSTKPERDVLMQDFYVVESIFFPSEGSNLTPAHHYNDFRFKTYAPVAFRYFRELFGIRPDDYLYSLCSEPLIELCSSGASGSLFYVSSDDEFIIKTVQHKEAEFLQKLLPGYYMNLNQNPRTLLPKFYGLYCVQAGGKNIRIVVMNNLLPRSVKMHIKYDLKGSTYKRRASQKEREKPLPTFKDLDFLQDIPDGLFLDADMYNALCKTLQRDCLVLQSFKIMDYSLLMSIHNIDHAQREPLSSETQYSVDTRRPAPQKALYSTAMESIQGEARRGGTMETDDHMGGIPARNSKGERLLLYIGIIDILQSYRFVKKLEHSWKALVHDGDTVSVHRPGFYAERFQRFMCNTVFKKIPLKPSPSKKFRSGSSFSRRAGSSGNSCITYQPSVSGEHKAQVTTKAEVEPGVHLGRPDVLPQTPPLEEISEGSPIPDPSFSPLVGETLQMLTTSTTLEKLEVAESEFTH

[12] = target: Phosphatidylinositol 3-kinase catalytic subunit type 3 (Homo sapiens) (UniProt Q8NEB9); test: Inhibition of VPS34 (unknown origin) assessed as remaining activity at 1 uM by Kinome scan method relative to control
Chain of Phosphatidylinositol 3-kinase catalytic subunit type 3 (Homo sapiens) (Q8NEB9 whole entry): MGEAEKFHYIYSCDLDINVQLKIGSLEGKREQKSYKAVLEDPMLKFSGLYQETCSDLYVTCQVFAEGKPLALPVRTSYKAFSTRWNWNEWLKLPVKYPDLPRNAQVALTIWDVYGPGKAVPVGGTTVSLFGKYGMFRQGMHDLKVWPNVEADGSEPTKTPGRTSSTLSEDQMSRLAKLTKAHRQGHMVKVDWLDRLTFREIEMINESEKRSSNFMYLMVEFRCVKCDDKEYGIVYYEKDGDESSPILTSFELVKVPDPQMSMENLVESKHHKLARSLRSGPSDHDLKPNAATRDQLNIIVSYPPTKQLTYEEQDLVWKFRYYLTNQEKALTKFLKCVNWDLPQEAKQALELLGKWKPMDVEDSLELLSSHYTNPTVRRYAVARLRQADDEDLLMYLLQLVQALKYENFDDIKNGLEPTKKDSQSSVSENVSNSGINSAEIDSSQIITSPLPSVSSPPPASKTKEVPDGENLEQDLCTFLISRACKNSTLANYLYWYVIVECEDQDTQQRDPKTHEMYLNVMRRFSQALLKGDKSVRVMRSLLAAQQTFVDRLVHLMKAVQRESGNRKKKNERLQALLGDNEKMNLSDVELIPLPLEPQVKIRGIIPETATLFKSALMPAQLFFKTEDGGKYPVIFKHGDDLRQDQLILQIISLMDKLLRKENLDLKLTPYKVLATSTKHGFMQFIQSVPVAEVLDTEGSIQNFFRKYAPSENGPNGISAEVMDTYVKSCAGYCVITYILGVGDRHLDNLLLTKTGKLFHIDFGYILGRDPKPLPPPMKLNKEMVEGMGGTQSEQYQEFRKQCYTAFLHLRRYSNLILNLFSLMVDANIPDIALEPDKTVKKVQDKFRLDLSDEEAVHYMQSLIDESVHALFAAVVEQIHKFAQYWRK

[13] = target: Mitogen-activated protein kinase kinase kinase 20 (Homo sapiens) (UniProt Q9NYL2); test: Inhibition of ZAK (unknown origin) assessed as remaining activity at 1 uM by Kinome scan method relative to control
Chain of Mitogen-activated protein kinase kinase kinase 20 (Homo sapiens) (Q9NYL2 2-800 limits assumed): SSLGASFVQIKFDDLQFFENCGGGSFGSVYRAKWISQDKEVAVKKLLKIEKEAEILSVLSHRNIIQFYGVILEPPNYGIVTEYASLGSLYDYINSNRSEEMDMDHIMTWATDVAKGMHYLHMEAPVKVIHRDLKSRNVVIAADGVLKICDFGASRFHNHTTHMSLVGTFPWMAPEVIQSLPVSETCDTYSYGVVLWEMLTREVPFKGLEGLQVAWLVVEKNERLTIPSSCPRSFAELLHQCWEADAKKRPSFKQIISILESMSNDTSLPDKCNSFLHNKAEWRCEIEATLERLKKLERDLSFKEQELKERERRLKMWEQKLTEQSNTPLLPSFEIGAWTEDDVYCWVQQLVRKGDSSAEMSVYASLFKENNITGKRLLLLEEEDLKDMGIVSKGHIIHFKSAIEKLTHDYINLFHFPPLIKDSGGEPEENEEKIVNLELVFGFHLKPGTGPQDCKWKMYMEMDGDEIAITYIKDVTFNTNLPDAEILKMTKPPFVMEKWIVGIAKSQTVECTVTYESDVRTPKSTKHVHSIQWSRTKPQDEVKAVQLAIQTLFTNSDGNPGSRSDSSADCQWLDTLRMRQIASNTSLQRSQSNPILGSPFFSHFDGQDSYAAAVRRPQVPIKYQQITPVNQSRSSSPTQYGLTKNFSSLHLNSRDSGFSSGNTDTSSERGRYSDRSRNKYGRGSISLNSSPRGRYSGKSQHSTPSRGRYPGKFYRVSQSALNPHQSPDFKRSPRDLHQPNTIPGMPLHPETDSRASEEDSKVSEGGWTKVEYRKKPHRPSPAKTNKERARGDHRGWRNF

Aurora kinase A = Aurora kinase A (Homo sapiens, UniProt O14965); test: Inhibition of AURKA (unknown origin) in presence of ATP by enzymatic assay
Chain of Aurora kinase A (O14965 whole entry): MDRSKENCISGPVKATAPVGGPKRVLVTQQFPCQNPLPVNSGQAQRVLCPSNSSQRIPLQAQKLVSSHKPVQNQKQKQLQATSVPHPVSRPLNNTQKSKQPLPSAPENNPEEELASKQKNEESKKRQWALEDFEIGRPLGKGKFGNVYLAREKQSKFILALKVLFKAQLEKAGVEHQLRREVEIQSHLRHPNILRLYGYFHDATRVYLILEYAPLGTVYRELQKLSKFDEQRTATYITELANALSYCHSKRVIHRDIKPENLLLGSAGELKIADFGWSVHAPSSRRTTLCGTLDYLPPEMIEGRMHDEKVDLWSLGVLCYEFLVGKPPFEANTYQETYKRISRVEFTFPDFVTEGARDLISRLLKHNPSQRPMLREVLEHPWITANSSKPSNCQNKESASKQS

RAW264.7 = test: Inhibition of MST1/2 (unknown origin) in mouse RAW264.7 cells assessed as H2O2 stimulated MOB1 phosphorylation level at 1 to 3 uM by immunoblot analysis; assay type: cell-based; conditions: dose 1-3 µM
[14] = Acute toxicity in mouse assessed as increase in liver/body weight ratio at 1 mg/kg,ip administrated once a daily for 3 weeks relative to control; assay type: organism-based; conditions: in vivo, 504 h
How it was run: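 Postnatal mice dosed from 10 days of age with vehicle or 1 mg/kg once per day for 21 days (3 weeks). Vehicle is 0.1% citric acid aqueous solution containing 20% Kolliphor HS 15. Liver sections stained with H&E and by IHC for CK19 and BrdU, with positive cells quantified (n = 3). Liver/body weight ratio recorded (n = 4). Values are means ± SD versus vehicle, Student's t test.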

Mus musculus [15] = test: Protection against human hepatocyte transplanted FRG mouse assessed as increase in human albumin level at 1 mg/kg, ip administrated once a day and measured within 6 weeks; assay type: functional, organism-based; conditions: Liver
Mus musculus [16] = test: Anti-colitis activity against DSS-induced mouse assessed as cancerous phenotype at 1 mg/kg, ip administrated daily for 1 week; assay type: functional, organism-based; conditions: Colon, time 1.0 weeks
How it was run: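 DSS given orally for 7 days. Mice received 1 mg/kg intraperitoneally daily for 1 week. Animals were followed for more than 10 months for cancerous phenotypes.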

[17] = target: T1, Serine/threonine-protein kinase 3

CN1C(=O)c2sccc2N(C)c2nc(Nc3ccc(S(N)(=O)=O)cc3)ncc21
IC50 [1]: 38.1 nM | IC50 [2]: 4040 nM | Activity [3]: 79% | Activity [4]: 100% | Activity [5]: 82% | Activity [6]: 100% | Activity [7]: 91% | Activity [8]: 100% | Activity [9]: 100% | Activity [10]: 51% | Activity [11]: 100% | Activity [12]: 79% | Activity [13]: 82% | IC50 (Aurora kinase A): 19.4 nM | inhibition (RAW264.7): Active | Activity [14]: 15% | Activity (Mus musculus [15]): Active | Activity (Mus musculus [16]): Active | IC50 [17]: 38.8 nM
